One assay concerns the target Sphingosine kinase 1 (Homo sapiens) (UniProt Q9NYA1). Kind of assay: Rate of phosphorylation of labeled sphingosine derivative by human SPHK-1 expressed in HEK293 cells relative to rate of D-sphingosine. Format: functional, cell-based. Summed up: (§1)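 Enzyme source was the cytoplasmic fraction of HEK-293 cells overexpressing human SPHK-1 or -2. Incubation was at 30 °C for time points up to 2 h. Lipids were extracted, separated by TLC and quantified by phosphorimaging, and rates were expressed relative to sphingosine.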
Sequence of Sphingosine kinase 1 (Homo sapiens) (Q9NYA1 whole entry): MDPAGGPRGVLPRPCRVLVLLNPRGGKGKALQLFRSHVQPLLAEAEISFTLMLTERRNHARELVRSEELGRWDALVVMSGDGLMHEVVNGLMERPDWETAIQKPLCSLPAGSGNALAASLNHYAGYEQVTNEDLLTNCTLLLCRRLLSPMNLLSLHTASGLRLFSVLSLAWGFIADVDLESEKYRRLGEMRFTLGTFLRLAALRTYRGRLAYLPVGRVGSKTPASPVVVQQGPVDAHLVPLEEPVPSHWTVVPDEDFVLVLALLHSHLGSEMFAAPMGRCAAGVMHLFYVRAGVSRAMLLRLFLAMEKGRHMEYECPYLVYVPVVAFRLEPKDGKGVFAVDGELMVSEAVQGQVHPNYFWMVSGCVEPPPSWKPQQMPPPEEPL
For the compound `NC(CO)[C@H](O)/C=C/CCCCCCCCCCNc1ccc([N+](=O)[O-])c2nonc12` (single isomer, unassigned), the Rate was 0.5.

Turning to `N[C@@H](CO)[C@H](O)/C=C/CCCOC(=O)CCCc1ccc2ccc3cccc4ccc1c2c34`, the Rate was determined as 0.048.

As to `N[C@@H](CO)[C@H](O)/C=C/CCCOC(=O)CCCCCCCCCc1ccc2ccc3cccc4ccc1c2c34`, the Rate came to 0.024.

Turning to `N[C@@H](CO)[C@H](O)/C=C/CCCCCCCCCCOC(=O)c1ccc2ccc3cccc4ccc1c2c34`, the Rate worked out at 0.83.

As for `NC(CO)[C@H](O)/C=C/CCCCCCCCCCNS(=O)(=O)c1ccc2ccc3cccc4ccc1c2c34` (some centres undefined), the Rate came to 0.051.

`N[C@@H](CO)[C@H](O)/C=C/CCCOC(=O)CCCCCc1ccc2ccc3cccc4ccc1c2c34` gave a Rate of 0.078.

Take `CN(C)c1ccc(S(=O)(=O)NCCCCCCCCCC/C=C/C(O)C(N)CO)c2ccccc12` (single isomer, unassigned): the Rate was 0.063.

In the next assay the target is T1, Sphingosine kinase 2 (Homo sapiens) (UniProt Q9NRA0).
T1 sequence (whole entry): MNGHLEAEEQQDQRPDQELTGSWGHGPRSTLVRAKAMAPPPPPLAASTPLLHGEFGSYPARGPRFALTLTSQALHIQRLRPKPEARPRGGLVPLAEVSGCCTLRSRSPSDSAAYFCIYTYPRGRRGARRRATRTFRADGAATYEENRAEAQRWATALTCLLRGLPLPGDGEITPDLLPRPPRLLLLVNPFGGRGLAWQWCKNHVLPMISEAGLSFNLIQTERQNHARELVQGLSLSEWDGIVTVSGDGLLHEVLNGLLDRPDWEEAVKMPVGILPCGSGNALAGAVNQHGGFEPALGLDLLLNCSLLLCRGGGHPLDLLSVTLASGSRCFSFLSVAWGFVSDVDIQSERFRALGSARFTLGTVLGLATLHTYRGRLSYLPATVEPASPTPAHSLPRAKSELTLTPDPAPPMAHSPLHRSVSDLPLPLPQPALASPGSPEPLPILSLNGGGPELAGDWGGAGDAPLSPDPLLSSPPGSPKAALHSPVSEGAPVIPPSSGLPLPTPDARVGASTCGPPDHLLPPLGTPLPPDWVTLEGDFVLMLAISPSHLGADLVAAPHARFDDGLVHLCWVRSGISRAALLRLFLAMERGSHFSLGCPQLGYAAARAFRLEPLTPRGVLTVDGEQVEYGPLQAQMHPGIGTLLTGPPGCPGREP
In words: Rate of phosphorylation of labeled sphingosine derivative by human SPHK-2 expressed in HEK293 cells relative to rate of D-sphingosine. The format is functional, cell-based. Summed up:
as §1
As to `NC(CO)[C@H](O)/C=C/CCCCCCCCCCNc1ccc([N+](=O)[O-])c2nonc12` (single isomer, unassigned), the Rate was 0.48.

The compound `N[C@@H](CO)[C@H](O)/C=C/CCCOC(=O)CCCc1ccc2ccc3cccc4ccc1c2c34` returned a Rate of 0.14.

In turn, `N[C@@H](CO)[C@H](O)/C=C/CCCOC(=O)CCCCCCCCCc1ccc2ccc3cccc4ccc1c2c34` gave a Rate of 0.065.

As to `N[C@@H](CO)[C@H](O)/C=C/CCCCCCCCCCOC(=O)c1ccc2ccc3cccc4ccc1c2c34`, the Rate stood at 1.25.

As to `NC(CO)[C@H](O)/C=C/CCCCCCCCCCNS(=O)(=O)c1ccc2ccc3cccc4ccc1c2c34` (some centres undefined), the Rate came to 0.83.

Turning to `N[C@@H](CO)[C@H](O)/C=C/CCCOC(=O)CCCCCc1ccc2ccc3cccc4ccc1c2c34`, the Rate is 0.83.

`CN(C)c1ccc(S(=O)(=O)NCCCCCCCCCC/C=C/C(O)C(N)CO)c2ccccc12` (single isomer, unassigned) yielded a Rate of 0.026.
